From ChEMBL document CHEMBL1122125, “Synthesis and in vivo antitumor activity of potential 5-fluorouracil prodrugs” (1982)

Tests used:
Assay type in all cases: functional
Mus musculus [1] = assay: Antitumor activity was determined for average 7-day weight change against P-388 leukemia in mice at a dose of 600 mg/kg
How it was run: (§1)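 Male B6D2F1J mice given 10⁶ P-388 cells ip on day 0, then treated ip once daily on days 1-4 (qd × 4), 5 mice per dose group. Compounds dosed in sterile saline, except one lipophilic thioether given in 10% Tween 80. Mice weighed on days 1 and 7; mean weight per mouse on day 1 and 7-day weight change reported in g and as percent.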

Mus musculus [2] = assay: Antitumor activity was determined for average weight on day 1 against P-388 leukemia in mice at a dose 150 of mg/kg; how it was run: as §1
Mus musculus [3] = assay: Antitumor activity was determined for average weight on day 1 against P-388 leukemia in mice at a dose of 600 mg/kg
How it was run: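 Male B6D2F1J mice, groups of 5, inoculated ip with 10⁶ P-388 cells on day 0. Drug given ip on days 1-4 (qd × 4) in sterile saline, or in 10% Tween 80 for the poorly water-soluble thioether. Average weight per mouse recorded on day 1, with reweighing on day 7 for percent weight change. Untreated control groups had 10-17 animals per experiment.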

Mus musculus [4] = assay: Antitumor activity was determined for average weight on day 1 against P-388 leukemia in mice at a dose 75 of mg/kg; how it was run: as §1
Mus musculus [5] = assay: Antitumor activity was determined for median survival of mice against P-388 leukemia in mice at a dose of 75 mg/kg
How it was run: (§2)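 Male B6D2F1J mice implanted ip with 10⁶ P-388 cells on day 0; test agents given ip on days 1–4 (qd × 4) in sterile saline, or in 10% Tween 80 for the lipophilic thioether. Groups of 5 treated mice, with 10–17 untreated controls per experiment. Mice weighed on days 1 and 7 to give the 7-day weight change in g and %. Survival recorded in days as median and range.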

Mus musculus [6] = assay: Antitumor activity was determined for 7-day average percent weight change against P-388 leukemia in mice at a dose of 340 mg/kg; how it was run: as §1
Mus musculus [7] = assay: Antitumor activity was determined for 7-day average percent weight change against P-388 leukemia in mice at a dose of 300 mg/kg; how it was run: as §1
Mus musculus [8] = assay: Percent increase in life span against P-388 leukemia in mice was determined at a dose of 300 mg/kg; settings: P388
How it was run: (§3)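 Male B6D2F1J mice, 5 per dose group, received 10⁶ P-388 cells ip on day 0. Dosing was ip qd × 4 on days 1-4 in sterile saline, or 10% Tween 80 for the butyl thioether. Median survival times of treated (T) and untreated control (C, 10-17 mice) groups were compared: %ILS = [(T/C) − 1]100. Weights taken on days 1 and 7.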

Mus musculus [9] = assay: Antitumor activity was determined for median survival of mice against P-388 leukemia in mice at a dose of 300 mg/kg; how it was run: as §2
Mus musculus [10] = assay: Antitumor activity was determined for survival range of mice against P-388 leukemia in mice at a dose of 85 mg/kg
How it was run: (§4)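 Male B6D2F1J mice, 5 per dose group, implanted ip with 10⁶ P-388 leukemia cells on day 0. Drug given ip daily on days 1-4 (qd × 4) in sterile saline, or in 10% Tween 80 for the butyl thioether. Survival range recorded in days. Untreated control groups had 10-17 animals per experiment. Mice weighed on days 1 and 7.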

Mus musculus [11] = assay: Percent increase in life span against P-388 leukemia in mice was determined at a dose of 170 mg/kg; settings: P388; how it was run: as §3
Mus musculus [12] = assay: Antitumor activity was determined for survival range of mice against P-388 leukemia in mice at a dose of 75 mg/kg; how it was run: as §4

CC[C@H]1OC(n2cc(F)c(=O)[nH]c2=O)[C@H](O)[C@@H]1O (some centres not stated)
Average weight (Mus musculus [1]): -2.4 g mouse-1 | Average weight (Mus musculus [2]): 25.8 g mouse-1 | Average weight (Mus musculus [3]): 23.2 g mouse-1 | Average weight (Mus musculus [4]): 21.8 g mouse-1 | Survival median (Mus musculus [5]): 15 | Weight change (Mus musculus [6]): 5% | Weight change (Mus musculus [7]): 3% | ILS at 300 mg/kg (Mus musculus [8]): 54% | Survival median (Mus musculus [9]): 17 | Survival range (Mus musculus [10]): 13 | ILS at 170 mg/kg (Mus musculus [11]): 27% | Survival range (Mus musculus [12]): 14
